Assay results: ChEMBL document CHEMBL1136960, “Oxidation of carbidopa by tyrosinase and its effect on murine melanoma” (Bioorg Med Chem Lett, 2009)
Active and inactive are the calls of the source. The calls are words filed in the database; no cut-off is given here.

Columns and labels:
B16-F10 [1] = experiment: Cytotoxicity against mouse B16F10 cells after 24 hrs by MTT assay; assay type: functional, cell-based
In short: (§1)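 B16(F10) murine melanoma cells seeded at 2 × 10³ per well in RPMI 1640 with 10% FBS, 37 °C, 5% CO₂. After 24 h, compounds added in quadruplicate at eleven concentrations (10–2000 µM), then incubated a further 24 or 48 h. MTT (0.5 mg/mL in PBS) for 3 h at 37 °C, formazan dissolved in acid–isopropanol, A570. Survival = absorbance at time t / initial absorbance × 100%.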

B16-F10 [2] = experiment: Cytotoxicity against mouse B16F10 cells after 48 hrs by MTT assay; assay type: functional, cell-based; in short: as §1
[3] = Cytotoxicity against mouse NIH/3T3 cells by MTT assay; assay type: cell-based; conditions: nih3t3
In short: (§2)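 Control lines used: NIH3T3 (ATCC) and HECa10 (lymph node-derived). Cells seeded at 2 × 10³ per well in RPMI 1640 with 10% FBS, 37 °C, 5% CO₂. Compounds added after 24 h in quadruplicate (10–2000 µM, eleven concentrations), then 24 or 48 h exposure. MTT for 3 h, formazan dissolved in acid–isopropanol, A570. Survival is percent of initial absorbance.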

[4] = Cytotoxicity against mouse HECa10 cells by MTT assay; assay type: cell-based; in short: as §2
B16-F10 [5] = experiment: Cytotoxicity against mouse B16F10 cells at 250 uM after 48 hrs by MTT assay; assay type: functional, cell-based
In short: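 B16(F10) cells at 2 × 10³ per well in RPMI 1640 with 10% FBS, 37 °C, 5% CO₂. Compound added after 24 h in quadruplicate, with 250 µM among the tested concentrations, then incubated 48 h. MTT 0.5 mg/mL for 3 h, formazan dissolved in acid–isopropanol, read at 570 nm. Survival expressed as percent of initial absorbance.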

Compound	Activity (B16-F10 [1])	Activity (B16-F10 [2])	Activity [3]	Activity [4]	Activity (B16-F10 [5])
Cc1cc2cc(O)c(O)cc2nn1	inactive	Active	Toxic	Toxic	
CC(Cc1ccc(O)c(O)c1)C(=O)O (stereo unspecified)	Dose-dependent effect	Dose-dependent effect	Toxic	Toxic	
C[C@@](Cc1ccc(O)c(O)c1)(NN)C(=O)O.O [CARBIDOPA]			Toxic	Toxic	Active
